Activity calls are given as the source filed them. No cut-off for these calls is given here.
How the values were obtained:
[1] = (§1) Cytoprotective activity in rat INS-1E cells assessed as increase in recombinant rat IL-1beta/recombinant mouse IFN-gamma and TNF-alpha-suppressed glucose-stimulated insulin secretion preincubated for 48 hrs followed by KRBH buffer addition without glucose for 2 hrs and subsequently incubated with KRBH buffer in presence of glucose for 1 hr by ELISA; format: functional, cell-based; details: for EC50: Rattus norvegicus, INS-1E
Procedure, shortened: (§2)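 Cytokine-exposed INS-1E cells (48 h; IL-1β 20 ng/mL, INF-γ 50 ng/mL, TNF-α 50 ng/mL) were co-treated with a compound dose series, and glucose-stimulated insulin secretion was measured. EC50 and maximum activity were derived from the dose-response. Mean ± SD of 2 independent experiments.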

[2] = (§3) Cytoprotective activity in rat INS-1E cells assessed as restoration of recombinant rat IL-1beta/recombinant mouse IFN-gamma and TNF-alpha-suppressed ATP level after 48 hrs by Cell Titer-Glo assay; format: functional, cell-based; details: for EC50: Rattus norvegicus, INS-1E, 48 h
Procedure, shortened: (§4)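 INS-1E rat insulinoma cells exposed 48 h to IL-1β 20 ng/mL, INF-γ 50 ng/mL and TNF-α 50 ng/mL, with or without increasing compound concentrations. Cellular ATP was measured as a viability surrogate and normalized to untreated controls.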

[3] = (§5) Cytoprotective activity in rat INS-1E cells assessed as suppression of recombinant rat IL-1beta/recombinant mouse IFN-gamma and TNF-alpha-induced caspase-3 expression after 48 hrs by Caspase-Glo 3/7 assay; format: functional, cell-based; details: for IC50: Rattus norvegicus, INS-1E, 48 h
Procedure, shortened: (§6)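 INS-1E cells were given the 48 h cytokine cocktail (IL-1β 20 ng/mL, INF-γ 50 ng/mL, TNF-α 50 ng/mL) with rising compound concentrations. Caspase-3 activity, as a direct apoptosis readout, was normalized to untreated controls. Mean ± SD of 12 independent wells.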

[4] = (§7) Cytoprotective activity in rat INS-1E cells assessed as suppression of recombinant rat IL-1beta/recombinant mouse IFN-gamma and TNF-alpha-induced nitrite production after 48 hrs by Griess assay; format: functional, cell-based; details: for IC50: Rattus norvegicus, INS-1E, 48 h
Procedure, shortened: (§8)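 Nitrite production was measured in INS-1E cells after 48 h with IL-1β 20 ng/mL, INF-γ 50 ng/mL and TNF-α 50 ng/mL plus increasing compound concentrations. Mean ± SD of 12 independent wells.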

[5] = system: INS-1E; test: as §1; format: functional, cell-based; procedure, shortened: as §2
[6] = system: INS-1E; test: as §3; format: functional, cell-based; procedure, shortened: as §4
[7] = system: INS-1E; test: as §5; format: functional, cell-based; procedure, shortened: as §6
[8] = system: INS-1E; test: as §7; format: functional, cell-based; procedure, shortened: as §8
[9] = as §1, with “secretion at 5 uM” for “secretion”, “ELISA relative to control” for “ELISA”; format: functional
Procedure, shortened: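 After 48 h exposure to the cytokine cocktail (IL-1β 20 ng/mL, INF-γ 50 ng/mL, TNF-α 50 ng/mL) with 5 µM compound added, INS-1E insulin secretion was measured at low (2) and high (16) glucose. Results are compared with untreated and no-cytokine cells. Mean ± SD of 2 independent experiments.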

[10] = system: INS-1E; test: Cytoprotective activity in rat INS-1E cells assessed as restoration of recombinant rat IL-1beta/recombinant mouse IFN-gamma and TNF-alpha-suppressed ATP level at 2 uM after 48 hrs by Cell Titer-Glo assay; format: functional, cell-based; procedure, shortened: as §4

Compound	IC50 [3]	IC50 [4]	EC50 [1]	%max [1]	%max [2]	EC50 [2]	%max [3]	%max [4]	Activity [5]	Activity [6]	Activity [7]	Activity [8]	%max [5]	fold change (FC) [9]	Activity [10]
Cc1cc2nc(-c3ccc(C(=O)N/N=C/c4ccc(O)cc4O)cc3)[nH]c2cc1C	16.4 µM	17.5 µM	–	64%	86%	7.28 µM	75%	72%	–	–	–	–	–	–	–
COc1ccc(/C=N/NC(=O)c2ccc(-c3nc4cc(C)c(C)cc4[nH]3)cc2)c(O)c1	> 30 µM	> 30 µM	–	–	54%	29.3 µM	15%	18%	–	–	–	–	inactive	–	–
Cc1cc2nc(-c3ccc(C(=O)N/N=C/c4cc(O)ccc4O)cc3)[nH]c2cc1C	8.81 µM	17.3 µM	13.3 µM	71%	93%	2.57 µM	84%	71%	Dose-dependent effect	Dose-dependent effect	Dose-dependent effect	Dose-dependent effect	–	–	–
COc1ccc(O)c(/C=N/NC(=O)c2ccc(-c3nc4cc(C)c(C)cc4[nH]3)cc2)c1	> 30 µM	> 30 µM	–	–	61%	25.3 µM	12%	20%	–	–	–	–	inactive	–	–

More lines, main results first:

IC50 [3]	IC50 [4]	EC50 [1]	Compound	%max [1]	%max [2]	EC50 [2]	%max [3]	%max [4]	Activity [5]	Activity [6]	Activity [7]	Activity [8]	%max [5]	fold change (FC) [9]	Activity [10]
9.48 µM	11.4 µM	8.32 µM	Cc1cc2nc(-c3ccc(C(=O)N/N=C/c4cccc(O)c4O)cc3)[nH]c2cc1C	84%	89%	3.17 µM	82%	79%	Dose-dependent effect	Dose-dependent effect	Dose-dependent effect	Dose-dependent effect	–	–	–
> 30 µM	17.6 µM	–	Cc1cc2nc(-c3ccc(C(=O)N/N=C/c4ccc(O)c(O)c4)cc3)[nH]c2cc1C	53%	73%	16.7 µM	22%	68%	–	–	–	–	–	–	–
18.5 µM	9.47 µM	5.41 µM	Cc1cc2nc(-c3ccc(C(=O)N/N=C/c4cc(O)c(O)c(O)c4)cc3)[nH]c2cc1C	91%	98%	0.968 µM	68%	85%	Dose-dependent effect	Dose-dependent effect	Dose-dependent effect	Dose-dependent effect	–	>3	Active
